Like-named read-outs stand apart in the source and are kept apart here. One block for each compound: values may come before it.
Assays:
[1] = cited from earlier work
[2] = cited from earlier work; remark: listed apart in the source
[3] = format: in vivo, human; settings: for AUClast geometric mean ratio (90% CI): dapoxetine with udenafil combined therapy/dapoxetine monotherapy; for half-life: t1/2β
Summary of the method: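 Six-sequence, three-period crossover in healthy men aged 20–45, fasted, with a 7-day washout. Single oral doses of dapoxetine 60 mg alone or with udenafil 200 mg. EDTA plasma was sampled from predose to 48 h. Parent and desmethyl metabolite were measured by UPLC-MS/MS with deuterated internal standards. Non-compartmental analysis: AUClast by trapezoidal rule, AUC0~∞ = AUClast + Clast/λz, CL/F = dose/AUC0~∞. Ratios from log-transformed mixed-model ANOVA with 90% CI.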

[4] = integrated analysis of five trials, 6,081 patients; cited from earlier work
[5] = Tolerability / adverse drug reactions in healthy male subjects; format: in vivo, human; settings: for Abdominal discomfort: number of events / Abdominal discomfort: number of subjects / Adverse drug reactions, total: number of events / Decreased appetite: number of events / Decreased appetite: number of subjects / Diarrhea: number of events / Diarrhea: number of subjects / Dizziness: number of events / Dizziness: number of subjects / Headache: number of events / Headache: number of subjects / Insomnia: number of events / Insomnia: number of subjects / Nausea: number of events / Nausea: number of subjects / Ocular hyperemia: number of events / Ocular hyperemia: number of subjects / Somnolence: number of events / Somnolence: number of subjects / Suicidal ideation: number of events / Suicidal ideation: number of subjects / Vomiting: number of events / Vomiting: number of subjects / hyperhidrosis: number of events / hyperhidrosis: number of subjects / Adverse drug reactions, total: number of subjects: n=23 per treatment; for Adverse drug reactions, total: number of subjects / tolerability: udenafil 200 mg, dapoxetine 60 mg; for tolerability: alone or concomitantly, single oral doses
Summary of the method: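 Safety was monitored through each 48 h period and at follow-up 5–9 days after the last dose. Assessments were vital signs, 12-lead ECGs, hematology, blood chemistry, urinalysis, physical examinations and adverse-event monitoring. Each event was recorded with its symptoms/signs, duration, intensity, relation to study drug, action taken, outcome and seriousness. Counts are given as subjects and as events.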

[6] = rats; cited from earlier work
[7] = format: in vivo, human; settings: for half-life: t1/2β; for half-life / CL/F: mean ± SD; for half-life / Tmax / CL/F: n=22; for Tmax: median (min, max); for pharmacokinetic interaction with dapoxetine: single oral doses; for AUClast geometric mean ratio (90% CI): udenafil with dapoxetine combined therapy/udenafil monotherapy
Summary of the method: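 Crossover in healthy fasted men: single oral udenafil 200 mg alone or with dapoxetine 60 mg, with 240 mL water and a 1-week washout. Blood was taken 0.25–48 h postdose into EDTA and spun at 1,800 g, 4°C. Udenafil (5.0–2,000.0 ng/mL) and DA-8164 (0.25–100.00 ng/mL) were measured by UPLC-MS/MS. Non-compartmental AUC and CL/F were derived. Geometric mean ratios with 90% CI came from log-transformed mixed-model ANOVA.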

[8] = format: in vivo, human; settings: two-compartment model, WinNonlin
[9] = cited from earlier work; remark: listed apart in the source
[10] = cited from earlier work; remark: listed apart in the source
[11] = cited from earlier work; remark: listed apart in the source
[12] = combined therapy/dapoxetine monotherapy
[13] = male, human, plasma, oral, 60 mg
[14] = combined therapy/udenafil monotherapy
[15] = male, human, plasma, oral, 200 mg
[16] = male, human, plasma, oral, 200 mg, udenafil 200 mg alone
[17] = male, human, plasma, oral, udenafil 200 mg + dapoxetine 60 mg
[18] = udenafil 200 mg + dapoxetine 60 mg

AUC0~∞ geometric mean ratio (90% CI) [3, 12]: 1.117 (1.048–1.191)
CL/F geometric mean ratio (90% CI) [3, 12]: 0.895 (0.840–0.954)
Cmax geometric mean ratio (90% CI) [3, 12]: 0.837 (0.758–0.925)
t1/2β geometric mean ratio (90% CI) [3, 12]: 0.947 (0.873–1.028)
Cmax geometric mean ratio (90% CI) ([3]; combined therapy/dapoxetine monotherapy, listed as dapoxetine): 0.837
CL/F ([3]; dapoxetine 60 mg + udenafil 200 mg, mean ± SD, n=20): 26.59 ± 9.22 L/h
CL/F ([3]; dapoxetine 60 mg alone, mean ± SD, n=20): 30.41 ± 11.99 L/h
Tmax ([3]; dapoxetine 60 mg alone, median (min, max), n=20): 1.00 (0.50, 2.00) h
AUClast geometric mean ratio (90% CI) [3]: 1.125 (1.044–1.213)
AUClast geometric mean ratio (90% CI) ([3]; listed as dapoxetine): 1.125
AUC(0-inf) [3, 13]: 2.36 µg·h/mL
Cmax [3, 13]: 0.437 ± 0.143 µg/mL
Tmax [3, 13]: 1 h
half-life ([3]; male, human, plasma, oral, 60 mg, dapoxetine 60 mg alone, mean ± SD, n=20): 16.2 ± 6.72 h
half-life ([3]; male, human, plasma, oral, span over dapoxetine alone and with udenafil): 15.3 to 16.2 h
AUC(0-t) ([3]; male, human, plasma, po, 60 mg): 2.1 µg·h/mL
SMILES: CN(C)[C@@H](CCOc1cccc2ccccc12)c1ccccc1 [Dapoxetine]
initial half-life ([1]; biphasic elimination): approximately 1.4 hours
plasma concentration as share of peak concentration ([1]; by 24 hours after drug administration): approximately 5%
Tmax [1]: 1.0 to 1.3 h
increase in AUC of active moiety with ketoconazole [2]: 88%
increase in Cmax of active moiety with ketoconazole [2]: 23%
increase in parent drug AUC with ketoconazole [2]: 99%
increase in parent drug Cmax with ketoconazole [2]: 35%
PE profile measures compared with placebo [4]: improved significantly
Abdominal discomfort: number of events [5]: 1 (1)
Abdominal discomfort: number of subjects [5]: 1 (1)
Adverse drug reactions, total: number of events [5]: 24
Decreased appetite: number of events [5]: 0 (0)
Decreased appetite: number of subjects [5]: 0 (0)
Diarrhea: number of events [5]: 2 (2)
Diarrhea: number of subjects [5]: 2 (2)
Dizziness: number of events [5]: 5 (5)
Dizziness: number of subjects [5]: 5 (5)
Headache: number of events [5]: 2 (2)
Headache: number of subjects [5]: 2 (2)
Insomnia: number of events [5]: 0 (0)
Insomnia: number of subjects [5]: 0 (0)
Nausea: number of events [5]: 11 (11)
Nausea: number of subjects [5]: 11 (11)
Ocular hyperemia: number of events [5]: 0 (0)
Ocular hyperemia: number of subjects [5]: 0 (0)
Somnolence: number of events [5]: 1 (1)
Somnolence: number of subjects [5]: 1 (1)
Suicidal ideation: number of events [5]: 0 (0)
Suicidal ideation: number of subjects [5]: 0 (0)
Vomiting: number of events [5]: 2 (2)
Vomiting: number of subjects [5]: 2 (2)
hyperhidrosis: number of events [5]: 0 (0)
hyperhidrosis: number of subjects [5]: 0 (0)
Adverse drug reactions, total: number of subjects [5]: 12
tolerability [5]: well tolerated

AUC0~∞ geometric mean ratio (90% CI) [7, 14]: 0.923 (0.867–0.983)
CL/F geometric mean ratio (90% CI) [7, 14]: 1.084 (1.017–1.154)
Cmax geometric mean ratio (90% CI) [7, 14]: 0.864 (0.789–0.947)
t1/2β geometric mean ratio (90% CI) [7, 14]: 0.984 (0.948–1.022)
Cmax geometric mean ratio (90% CI) ([7]; combined therapy/udenafil monotherapy, listed as udenafil): 0.864
AUC(0-inf) [7, 15]: 4.93 µg·h/mL
Cmax [7, 15]: 0.693 ± 0.206 µg/mL
half-life [7, 16]: 11 ± 1.64 h
Tmax [7, 16]: 1 h
half-life [7, 17]: 10.8 ± 1.27 h
Tmax [7, 17]: 2 h
AUC(0-t) ([7]; male, human, plasma, po, 200 mg): 4.73 µg·h/mL
CL/F [7, 18]: 47.31 ± 14.07 L/h
CL/F ([7]; udenafil 200 mg alone): 43.69 ± 12.21 L/h
AUClast geometric mean ratio (90% CI) [7]: 0.923 (0.863–0.987)
AUClast geometric mean ratio (90% CI) ([7]; listed as udenafil): 0.923
absorption rate constant (ka) ([8]; combined therapy with dapoxetine): 0.50 ± 0.17 h⁻¹
absorption rate constant (ka) ([8]; monotherapy): 0.84 ± 0.29 h⁻¹
SMILES: CCCOc1ccc(S(=O)(=O)NCCC2CCCN2C)cc1-c1nc2c(CCC)nn(C)c2c(=O)[nH]1 (centres unmarked) [Udenafil]
absolute oral bioavailability [6]: 38.0%–55.6
pharmacokinetic interaction with dapoxetine [7, 18]: no clinically significant pharmacokinetic interactions
pharmacokinetic interaction with dapoxetine ([7]; udenafil 200 mg + dapoxetine 60 mg, listed as udenafil): no significant pharmacokinetic interactions
increase of mean AUClast on co-administration of ketoconazole [9]: 3.2 fold
increase of mean Cmax on co-administration of ketoconazole [9]: 1.9 fold
metabolic AUC ratio ([9]; udenafil administered alone): 1.71
metabolic AUC ratio ([9]; udenafil in combination with ketoconazole): 0.19
Abdominal discomfort: number of events [5]: 0 (0)
Abdominal discomfort: number of subjects [5]: 0 (0)
Adverse drug reactions, total: number of events [5]: 4
Decreased appetite: number of events [5]: 1 (1)
Decreased appetite: number of subjects [5]: 1 (1)
Diarrhea: number of events [5]: 0 (0)
Diarrhea: number of subjects [5]: 0 (0)
Dizziness: number of events [5]: 1 (1)
Dizziness: number of subjects [5]: 1 (1)
Headache: number of events [5]: 0 (0)
Headache: number of subjects [5]: 0 (0)
Insomnia: number of events [5]: 1 (1)
Insomnia: number of subjects [5]: 1 (1)
Nausea: number of events [5]: 0 (0)
Nausea: number of subjects [5]: 0 (0)
Ocular hyperemia: number of events [5]: 1 (1)
Ocular hyperemia: number of subjects [5]: 1 (1)
Somnolence: number of events [5]: 0 (0)
Somnolence: number of subjects [5]: 0 (0)
Suicidal ideation: number of events [5]: 0 (0)
Suicidal ideation: number of subjects [5]: 0 (0)
Vomiting: number of events [5]: 0 (0)
Vomiting: number of subjects [5]: 0 (0)
hyperhidrosis: number of events [5]: 0 (0)
hyperhidrosis: number of subjects [5]: 0 (0)
Adverse drug reactions, total: number of subjects [5]: 3
tolerability [5]: well tolerated
terminal half-life (t1/2β) ([10]; oral): 7.3 to 12.1 h
time to reach peak concentration (tmax) ([10]; oral): 0.8 to 1.3 h
ka ([10]; previously reported): 0.70 ± 0.26 h⁻¹

SMILES: CN1CC(=O)N2[C@H](c3ccc4c(c3)OCO4)c3[nH]c4ccccc4c3C[C@@H]2C1=O [tadalafil]
pharmacokinetic interaction with dapoxetine [11]: no clinically significant pharmacokinetic interactions
